Assay outcomes (PubChem BioAssay)
CHOP inh – CHOP inhibition in unfolded protein response; hit rate 3.8% among 220,000; inhibition, % at 10 µM; CHO-K1 CHOP-promoter luciferase, tunicamycin-induced, 15-18 h;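 active = compounds that reduced the stress-induced luciferase reporter signal by more than about 70% of percent inhibition, limit read from the data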;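 note: 0% = tunicamycin plus vehicle and 100% = wells without tunicamycin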
697 NFkB inh – inhibitors of the PMA/ionomycin-induced NF-kB reporter in 697 B cells; 697 B-cell NF-kB luciferase reporter, 16 h; inhibition, % at 4 µM; hit rate 0.33% among 330,000; AID 435022; in the data active = inhibition above about 35%
Jurkat NFkB inh – lowers PMA/ionomycin-induced NF-kB signal in Jurkat cells; PMA/ionomycin-induced NF-kB luciferase reporter, luminescence; inhibition, % at 4 µM; hit rate 0.53% among 330,000; AID 435003; in the data active = inhibition above about 50%
UPR XBP1 act – activators of adaptive arm of unfolded protein response (XBP1). hit rate 0.33% among 330,000. CHO-XBP1 luciferase reporter, IRE1-XBP1 UPR activation, luminescence; percent of tunicamycin response, DMSO as zero. activation, % at 20 µM. AID 463104;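 active = versus positive control, 20 µM dose yields 30% or more activation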;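 note: 100% = tunicamycin at 10 µg/mL and 0% = DMSO only wells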
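incubation = overnight seeding at 37 °C, 6 h compound treatment at 37 °C | assay system = CHO-XBP1 cells stably carrying IRE1-XBP1-driven luciferase reporter | input = 1000 cells per well | detection = luciferase luminescence | dosing = single point, 20 µM final compound, 1% DMSO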
CHOP UPR activ – apoptotic UPR (CHOP) activation. hit rate 0.34% among 330,000. activation, % at 10 µM. CHO-CHOP luciferase reporter, luminescence; percent of tunicamycin response over DMSO baseline;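 active = at 10 µM dose, activation of 40% or more, normalized to positive control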;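 note: 100% = tunicamycin at 10 µg/mL and 0% = DMSO alone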
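measured by = luciferase luminescence | assay system = CHO-CHOP cells, stable luciferase reporter of PERK-eIF2a-CHOP signalling | amount = 500 reporter cells seeded per well | timing = 6 h compound exposure at 37 °C after overnight seeding | controls = positive tunicamycin 10 µg/mL, negative DMSO alone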
Jurkat NFkB conf – inhibitors of the PMA/ionomycin-induced NF-kB reporter in Jurkat cells, retest. hit rate 27% among 2,700. AID 435020. inhibition, % at 4 µM. Jurkat NF-kB luciferase, 16 h. shares compounds with Jurkat NFkB inh;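 active = inhibition reaching about 45% at 4 µM in either replicate, limit read from the data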;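 note: plate controls were PMA/ionomycin stimulated DMSO wells for no effect and unstimulated DMSO wells for full effect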
697 NFkB conf – lowers PMA/ionomycin-induced NF-kB signal in 697 B cells | shares compounds with 697 NFkB inh | 697 B-cell NF-kB luciferase, 16 h | inhibition, % at 4 µM | hit rate 35% among 2,000 | AID 449746; in the data active = inhibition mostly above about 28%, no sharp cut-off; inactive = mostly below about 22%
UPR CHOP confirm – confirmation of apoptotic unfolded protein response (CHOP) activators; CHO-CHOP cells, CHOP-luciferase reporter luminescence; percent of tunicamycin response, DMSO as zero; hit rate 64% among 1,000; shares compounds with CHOP UPR activ; activation, % at 10 µM; in the data active = activation above about 33%;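 note: 0% = DMSO wells and 100% = tunicamycin 10 µg/mL wells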
XBP1 UPR conf – adaptive UPR (XBP1) activation, confirmed; shares compounds with UPR XBP1 act; CHO-XBP1 IRE1-XBP1 luciferase reporter, luminescence; activation, % at 20 µM; hit rate 63% among 1,000; AID 485299;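 active = reporter signal at least 30% of the positive control's activation in two or more of four replicate wells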;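 note: plate controls were DMSO negative control for no effect and tunicamycin 10 µg/mL positive control for full effect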
The depositor's hits bear a star; i = inactive; . = no result given. This is one part of a sample in which hits are shown more often than they occur.

SMILES | CHOP inh | 697 NFkB inh | Jurkat NFkB inh | UPR XBP1 act | CHOP UPR activ | Jurkat NFkB conf | XBP1 UPR conf | others
COc1ccc2nc(NC(=O)Nc3ccccc3OC)sc2c1 | . | -296 | -78 | 7 | 5 | . | . | 697 NFkB conf=-365
Cc1nc2ccccc2n1-c1nc(-c2ccco2)cc(C(F)(F)F)n1 | . | -43 | 83* | 57* | 174* | 30 | 43* | UPR CHOP confirm=133*
COc1ccc2nc(NC(=O)c3ccccc3O)sc2c1 | . | -309 | -70 | -6 | 4 | . | . | 697 NFkB conf=-224
COc1ccc(-c2nc(-c3ccncc3)no2)c(OC)c1 | . | -380 | -201 | -6 | -3 | -98 | . | 697 NFkB conf=-283
O=C1Nc2ccccc2OC1CC(=O)N1CCOCC1 (centres undefined) | 30 | -7 | -1 | 0 | 0 | . | .
CC(C)CC(NC(=O)C(CC(C)C)NC(=O)OC(C)(C)C)C(N)=O (centres undefined) | 23 | 10 | 10 | -5 | 2 | . | .
N#Cc1ccc(NC(=O)c2cc(S(=O)(=O)N3CCOCC3)ccc2N2CCCC2)cc1 | . | -7 | 1 | 1 | 3 | . | .
COc1cc(-c2noc(C)c2/C=C/c2ccc(OC(C)=O)cc2)cc(OC)c1OC | . | -45 | 68* | 32* | 3 | 49* | 32*
Cc1csc2nc(COC(=O)c3ccc(Cl)c([N+](=O)[O-])c3)cc(=O)n12 | . | 24 | 53* | 71* | 17 | 26 | 3
Brc1ccc(-c2nnc(-c3ccccc3Br)o2)cc1 | 38 | -308 | -194 | -1 | 4 | -95 | . | 697 NFkB conf=-267
COc1cc2c(cc1OC)CN(C(=O)c1cc(S(=O)(=O)N3CCOCC3)ccc1C)CC2 | . | -22 | -15 | 0 | 1 | . | .
C[C@]12CCC3C(CC[C@H]4CCCC[C@]34C)C1CC[C@@]2(O)CNCCO (some centres undefined) | . | 7 | 56* | 33* | 4 | 17 | 2
Cc1ccc(NC(=O)c2sccc2C)nc1 | . | -142 | -117 | -2 | 2 | . | .
O=C(/C=C/Nc1ccccc1F)c1cccs1 | 39 | -349 | -112 | -4 | -5 | . | . | 697 NFkB conf=-88
Cc1ccsc1/C=N/Nc1nc2ccccc2s1 | -19 | -342 | -198 | -2 | 2 | -98 | . | 697 NFkB conf=-273
NS(=O)(=O)c1ccc(Oc2ccc(S(N)(=O)=O)cc2)cc1 | -14 | -10 | -15 | 1 | 0 | . | .
COc1ccc(-c2cc3ccccc3cn2)cc1 | . | -216 | -179 | -6 | 1 | -95 | .
Cc1ccc(Cl)c(N/C=C/C(=O)c2ccccc2)c1 | . | -229 | -181 | 5 | 4 | -80 | .
COc1cc(/C=C/C(=O)c2ccc([N+](=O)[O-])o2)ccc1O | . | -44 | 71* | -6 | 94* | 47* | . | UPR CHOP confirm=-6
Cc1ccc(-c2nc3cc(NC(=O)C(C)C)ccc3o2)cc1 | 33 | -422 | -222 | -4 | 2 | -142 | . | 697 NFkB conf=-439
CC1(C)Cc2c(sc(NC(=O)COc3cccc4ccccc34)c2C#N)C(C)(C)N1 | 17 | -17 | 87* | 25 | 54* | 62* | . | UPR CHOP confirm=19
C/C(=N\NC(=O)C(C)Oc1ccc([N+](=O)[O-])cc1)c1ccccn1 (centres undefined) | 70 | -14 | 61* | 7 | 67* | 13 | . | UPR CHOP confirm=42*
O=C(Nc1ccc2c(c1)OCCO2)c1cccc(Br)c1 | . | -55 | -174 | -3 | 4 | -101 | .
O=c1[nH]c(Nc2nc3ccccc3o2)nc2c1CCCC2 | 97* | -275 | 71* | -1 | 30 | -50 | . | 697 NFkB conf=-99
CCn1c2ccccc2c2cc(Nc3cc(C)nc4ncnn34)ccc21 | . | -197 | 65* | 36* | -1 | 49* | 23
SMILES | CHOP inh | 697 NFkB inh | Jurkat NFkB inh | UPR XBP1 act | CHOP UPR activ | Jurkat NFkB conf | XBP1 UPR conf | others
c1ccc(CSC2=NNC(c3ccccn3)S2)cc1 (centres undefined) | 17 | -19 | 71* | 10 | 240* | 1 | . | UPR CHOP confirm=313*
Cc1cc(C(=O)Nc2sc(C)c(-c3ccc(F)cc3)c2C(N)=O)no1 | 13 | -294 | -192 | 7 | 3 | -96 | . | 697 NFkB conf=-204
CCOc1cccc2cc(-c3csc(NC(=O)CCC(=O)NCCN4CCCCC4C)n3)c(=O)oc12 (centres undefined) | -40 | -57 | -200 | 5 | 3 | -32 | .
CC(C)Oc1ccc2c(=O)c(-c3ccccc3)coc2c1 | 44 | -211 | -185 | -7 | 2 | -83 | .
O=Cc1cc2ccccc2nc1SCc1ccc(Cl)c(Cl)c1 | -8 | -6 | 57* | 34* | 4 | 44 | 39*
COc1cccc(N=Nc2ccc3cccnc3c2O)c1 | . | -124 | 95* | 4 | 127* | 20 | . | UPR CHOP confirm=86*
CC(C)(C)c1ccc(Oc2ccc(NC(=O)c3ccco3)cn2)cc1 | 15 | -143 | 53* | 11 | 43* | 40 | . | UPR CHOP confirm=-2
COc1ccc(C2c3ccc4ccccc4c3Oc3ncn(CCCN(C)C)c(=N)c32)cc1 (centres undefined) | . | 9 | 52* | 55* | 76* | 22 | 60* | UPR CHOP confirm=37*
C(=N\Nc1nc2ccccc2s1)/c1cccs1 | 66 | -327 | -137 | 2 | 2 | . | . | 697 NFkB conf=-304
O=C(c1ccccc1)N1CCCC(C(=O)N2CCN(c3ccccc3)CC2)C1 (centres undefined) | 11 | 12 | -1 | 1 | 1 | . | .
CCCc1ccc(-c2cc(C(=O)N3CCN(c4ccccn4)CC3)c3ccccc3n2)cc1 | . | -257 | -40 | 3 | 4 | . | . | 697 NFkB conf=-138
O=C(c1ccc(Br)cc1)c1cc([N+](=O)[O-])ccc1N1CCCCC1 | -15 | 45* | 75* | 32* | 1 | 59* | 18 | 697 NFkB conf=39*
